pIC50: −log10 of the molar value.
Tests used:
[1] = test system: A2780; experiment: Growth inhibition of human A2780 cells after 96 hrs by MTT assay; format: functional, cell-based; conditions: A2780, 96 h
Outline: (§1)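 Cancer cell lines exposed continuously to each sample for 96 h; growth read by MTT assay. IC50, the concentration inhibiting cell growth by 50%, taken as the mean of three replicates. Taxol and NK109 served as positive controls.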

[2] = test system: HepG2; experiment: Growth inhibition of human HepG2 cells after 96 hrs by MTT assay; format: functional, cell-based; conditions: HepG2, 96 h
[3] = test system: HCT-116; experiment: Growth inhibition of human HCT116 cells after 96 hrs by MTT assay; format: functional, cell-based; conditions: HCT-116, 96 h; outline: as §1
[4] = test system: NCI-H1650; experiment: Growth inhibition of human NCI-H1650 cells after 96 hrs by MTT assay; format: functional, cell-based; conditions: NCI-H1650, 96 h; outline: as §1
[5] = test system: BGC-823; experiment: Growth inhibition of human BGC823 cells after 96 hrs by MTT assay; format: functional, cell-based; conditions: BGC-823, 96 h; outline: as §1
[6] = Cytotoxicity against rat IEC-6 cells assessed as survival rate at 10 uM after 48 hrs by MTT assay relative to control; format: cell-based; conditions: read-out: Survival
Outline: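 MTT read-out of viability in normal IEC-6 intestinal cells co-incubated with compound at 10 μM; readings at 0, 24 and 48 h of coculture (n = 5); survival expressed against a blank control group.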

Row | Structure (SMILES) | pIC50 [1] | pIC50 [2] | pIC50 [3] | pIC50 [4] | pIC50 [5] | viability at 48 h, 10 µM [6]
1 | COc1ccc2c(c[n+](C)c3c4cc5c(cc4ccc23)OCO5)c1O | 6.05 | 5.92 | 5.40 | 5.76 | 5.74 | –
2 | Nc1ncnc2c1ncn2[C@H]1CCC(=O)c2c(O)ccc(O)c21 | < 5.00 | < 5.00 | < 5.00 | < 5.00 | < 5.00 | –
3 | O=Cc1ccc2n1CCc1c([nH]c3ccccc13)C2 | 6.02 | 5.73 | 5.54 | 5.54 | 5.64 | 79.6%
4 | O=C1CC[C@H]2c3c([nH]c4ccccc34)CCN12 | < 5.00 | < 5.00 | < 5.00 | < 5.00 | < 5.00 | –
5 | Nc1ncnc2c1ncn2[C@@H]1CCC(=O)c2c(O)ccc(O)c21 | < 5.00 | < 5.00 | < 5.00 | < 5.00 | < 5.00 | –
6 | NC(=O)[C@@H]1CCC(=O)c2cccc(O)c2N1 | < 5.00 | < 5.00 | < 5.00 | < 5.00 | < 5.00 | –
7 | O=C1CC[C@@H](c2c[nH]c3ccccc23)c2c(O)ccc(O)c21 | < 5.00 | < 5.00 | < 5.00 | < 5.00 | < 5.00 | –
8 | O=C1CC[C@H](c2c[nH]c3ccccc23)c2c(O)ccc(O)c21 | < 5.00 | < 5.00 | < 5.00 | < 5.00 | < 5.00 | –
9 | CCOCc1ccc(C=O)n1CCc1ccc(O)cc1 | < 5.00 | < 5.00 | < 5.00 | < 5.00 | < 5.00 | –
10 | Nc1ncnc2c1ncn2[C@@H]1CCC(=O)c2cccc(O)c21 | < 5.00 | < 5.00 | < 5.00 | < 5.00 | < 5.00 | –
11 | Nc1ncnc2c1ncn2[C@H]1CCC(=O)c2cccc(O)c21 | < 5.00 | < 5.00 | < 5.00 | < 5.00 | < 5.00 | –
12 | O=C1CC[C@@H]2c3c([nH]c4ccccc34)CCN12 | < 5.00 | < 5.00 | < 5.00 | < 5.00 | < 5.00 | –
13 | NC(=O)[C@H]1CCC(=O)c2cccc(O)c2N1 | < 5.00 | < 5.00 | < 5.00 | < 5.00 | < 5.00 | –
14 | Nc1ncnc2c1ncn2C1CCC(=O)c2cccc(O)c21 (racemic) | < 5.00 | < 5.00 | < 5.00 | < 5.00 | < 5.00 | –
15 | Nc1ncnc2c1ncn2C1CCC(=O)c2c(O)ccc(O)c21 (racemic) | < 5.00 | < 5.00 | < 5.00 | < 5.00 | < 5.00 | –
16 | O=C1CCC2c3c([nH]c4ccccc34)CCN12 (racemic) | < 5.00 | < 5.00 | < 5.00 | < 5.00 | < 5.00 | –
17 | NC(=O)C1CCC(=O)c2cccc(O)c2N1 (racemic) | < 5.00 | < 5.00 | < 5.00 | < 5.00 | < 5.00 | –
18 | O=C1CCC(c2c[nH]c3ccccc23)c2c(O)ccc(O)c21 (racemic) | < 5.00 | < 5.00 | < 5.00 | < 5.00 | < 5.00 | –
19 | CC(=O)O[C@H]1C(=O)[C@@]2(C)[C@H]([C@H](OC(=O)c3ccccc3)[C@]3(O)C[C@H](OC(=O)[C@H](O)[C@@H](NC(=O)c4ccccc4)c4ccccc4)C(C)=C1C3(C)C)[C@]1(OC(C)=O)CO[C@@H]1C[C@@H]2O [PACLITAXEL] | 7.69 | – | 9.70 | < 6.00 | 9.22 | –

— ChEMBL document CHEMBL4190281, “Azacyclo-indoles and Phenolics from the Flowers of Juglans regia” (J Nat Prod, 2017)
